Measurements from ChEMBL document CHEMBL4308830, “Design, Synthesis, and Characterization of 4-Undecylpiperidine-2-carboxamides as Positive Allosteric Modulators of the Serotonin (5-HT) 5-HT2C Receptor” (J Med Chem, 2018).
Active and inactive are the calls of the source.

What was measured:
[1] = target: T1, 5-hydroxytryptamine receptor 2C (Homo sapiens) (UniProt P28335); assay: Positive allosteric modulation of human 5-HT2CR expressed in CHO cells assessed as 5-HT-induced intracellular calcium release at 1 nM preincubated for 15 mins followed by 5-HT addition by calcium-4 dye based FLIPR assay (reference value: 100%); type: functional, cell-based
T1 sequence (whole entry): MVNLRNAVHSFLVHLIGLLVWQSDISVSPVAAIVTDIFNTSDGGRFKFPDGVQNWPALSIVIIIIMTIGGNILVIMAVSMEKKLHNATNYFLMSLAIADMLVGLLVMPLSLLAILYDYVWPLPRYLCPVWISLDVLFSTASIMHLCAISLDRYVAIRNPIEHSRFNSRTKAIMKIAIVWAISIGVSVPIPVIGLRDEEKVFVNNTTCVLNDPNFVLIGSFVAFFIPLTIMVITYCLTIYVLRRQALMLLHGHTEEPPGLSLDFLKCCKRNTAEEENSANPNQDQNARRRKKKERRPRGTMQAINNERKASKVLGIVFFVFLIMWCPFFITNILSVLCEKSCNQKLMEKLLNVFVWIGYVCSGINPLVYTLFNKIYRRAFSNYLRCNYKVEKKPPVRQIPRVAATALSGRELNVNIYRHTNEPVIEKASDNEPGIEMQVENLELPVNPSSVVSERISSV
Outline: (§1)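 CHO cells stably expressing human unedited INI 5-HT2CR were plated, serum-starved 3 h, then loaded with Calcium 4 dye plus 2.5 mM probenecid (60 min 37 °C, then 15 min RT). Compound (1 nM) was added; the read after this addition gave intrinsic agonism. 5-HT (10 pM–10 μM) followed 15 min later. FLIPR-TETRA: 10 s baseline, 1 s reads for 120 s after compound and 360 s after 5-HT. Emax came from 4-parameter fits, ≥3 biological replicates in triplicate.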

[2] = target: T1, 5-hydroxytryptamine receptor 2C (Homo sapiens); assay: Intrinsic agonist activity at human 5-HT2CR expressed in CHO cells assessed as induction of intracellular calcium release at 1 nM incubated for 15 mins measured every 1 sec for 120 secs by calcium-4 dye based FLIPR assay; type: functional, cell-based; outline: as §1
[3] = system: CHO; assay: Cytotoxicity against CHO cells at 0.1 to 1000 nM after 1 hrs by LDH release assay; type: cell-based, Cricetulus griseus; details: chinese hamster, 1 µM
Outline: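 Lactate dehydrogenase release assay for cytotoxicity, compounds tested at 0.1 nM and 1 μM.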

[4] = target: 5-HT2A receptor (Homo sapiens, UniProt P28223); assay: Displacement of [3H]-Ketanserin from recombinant human 5-HT2AR expressed in HEKT cell membranes at 10 uM after 90 mins by scintillation counting method relative to control; details: probe [3H]-Ketanserin
[5] = target: 5-HT2B receptor (Homo sapiens, UniProt P41595); assay: Displacement of [3H]-LSD from recombinant human 5-HT2BR expressed in HEK cell membranes at 10 uM after 90 mins by scintillation counting method relative to control; details: probe [3H]-LSD
[6] = target: T1, 5-hydroxytryptamine receptor 2C (Homo sapiens); assay: Displacement of [3H]-mesulergine from recombinant human 5-HT2CR expressed in Flp-IN HEK cell membranes at 10 uM after 90 mins by scintillation counting method relative to control
Outline: (§2)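 Single-concentration screen at 10 μM test compound, each target labelled with the radioligand given in the line. The read-out is mean % inhibition of specific radioligand binding (n = 4). Targets above 50% inhibition went on to full competition isotherms, and Ki came from best-fit IC50 by the Cheng–Prusoff equation.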

[7] = target: 5-hydroxytryptamine receptor 5A (Homo sapiens) (UniProt P47898); assay: Displacement of [3H]-LSD from recombinant human 5-HT5AR expressed in Flp-IN CHO cell membranes at 10 uM after 90 mins by scintillation counting method relative to control
[8] = target: 5-hydroxytryptamine receptor 6 (Homo sapiens) (UniProt P50406); assay: Displacement of [3H]-LSD from recombinant human 5-HT6R expressed in HEK cell membranes at 10 uM after 90 mins by scintillation counting method relative to control
[9] = target: 5-hydroxytryptamine receptor 7 (Homo sapiens) (UniProt P34969); assay: Displacement of [3H]-LSD from recombinant human 5-HT7R expressed in HEK cell membranes at 10 uM after 90 mins by scintillation counting method relative to control
[10] = target: D(3) dopamine receptor (Homo sapiens) (UniProt P35462); assay: Displacement of [3H]-N-methylspiperone from recombinant human D3R expressed in HEK cell membranes at 10 uM after 90 mins by scintillation counting method relative to control; outline: as §2
[11] = target: Sodium-dependent dopamine transporter (Homo sapiens) (UniProt Q01959); assay: Displacement of [3H]-WIN35428 from recombinant human DAT expressed in HEK cell membranes at 10 uM after 90 mins by scintillation counting method relative to control; outline: as §2
[12] = target: Alpha-2A adrenergic receptor (Homo sapiens) (UniProt P08913); assay: Displacement of [3H]-rauwolscine from recombinant human alpha-2A adrenergic receptor expressed in MDCK cell membranes at 10 uM after 90 mins by scintillation counting method relative to control; outline: as §2
[13] = target: Alpha-2B adrenergic receptor (Homo sapiens) (UniProt P18089); assay: Displacement of [3H]-rauwolscine from recombinant human alpha-2B adrenergic receptor expressed in HEKT cell membranes at 10 uM after 90 mins by scintillation counting method relative to control; outline: as §2
[14] = Terminal half life in Sprague-Dawley rat at 5 mg/kg, iv administered as single dose; type: ADME, organism-based; details: in vivo
[15] = Clearance in Sprague-Dawley rat at 5 mg/kg, iv administered as single dose; type: ADME, organism-based; details: in vivo
[16] = Volume of distribution at steady state in Sprague-Dawley rat at 5 mg/kg, iv administered as single dose; type: ADME, organism-based; details: in vivo
[17] = system: Rattus norvegicus; assay: Increase in WAY163909-induced suppression of spontaneous locomotor activity in Sprague-Dawley rat assessed as reduction in total vertical activity at 5 mg/kg, ip cotreated with WAY163909 at 15 mins post 5-HT2C antagonist SB242084 treatment measured for 30 mins; type: functional, organism-based
Outline: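 Rats (n = 9–10/group) received SB242084 (1 mg/kg ip) or vehicle (8% 2-hydroxypropyl-β-cyclodextrin) 15 min before ip WAY163909 (1 mg/kg) plus compound (5 mg/kg). They were placed in monitors immediately; ambulations and vertical activity were totalled over 30 min. Analysis: ANOVA with Bonferroni comparisons.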

[18] = system: Rattus norvegicus; assay: Drug discrimination in WAY163909-trained Sprague-Dawley rat assessed as increase in WAY163909-appropriate lever responding at 0.5 mg/kg, ip treated 15 mins prior to test relative to control; type: functional
Outline: (§3)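 Water-restricted male Sprague–Dawley rats were trained to discriminate WAY163909 (0.75 mg/kg ip, 15 min pretreatment) from saline under FR20, to a criterion of ≥80% correct for 10 sessions. Test doses were given ip 15 min before test: compound alone (0.125–1.0 mg/kg) or compound 0.5 mg/kg plus WAY163909 0.5 mg/kg. Read-out was % drug-lever responding; only rats completing FR20 within 15 min were counted.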

[19] = system: Rattus norvegicus; assay: Drug discrimination in WAY163909-trained Sprague-Dawley rat assessed as increase in WAY163909-appropriate lever responding at 0.5 mg/kg, ip co-treated with WAY163909 15 mins prior to test relative to control; type: functional; outline: as §3

Alpha-2B adrenergic receptor (Homo sapiens), sequence (P18089 whole entry): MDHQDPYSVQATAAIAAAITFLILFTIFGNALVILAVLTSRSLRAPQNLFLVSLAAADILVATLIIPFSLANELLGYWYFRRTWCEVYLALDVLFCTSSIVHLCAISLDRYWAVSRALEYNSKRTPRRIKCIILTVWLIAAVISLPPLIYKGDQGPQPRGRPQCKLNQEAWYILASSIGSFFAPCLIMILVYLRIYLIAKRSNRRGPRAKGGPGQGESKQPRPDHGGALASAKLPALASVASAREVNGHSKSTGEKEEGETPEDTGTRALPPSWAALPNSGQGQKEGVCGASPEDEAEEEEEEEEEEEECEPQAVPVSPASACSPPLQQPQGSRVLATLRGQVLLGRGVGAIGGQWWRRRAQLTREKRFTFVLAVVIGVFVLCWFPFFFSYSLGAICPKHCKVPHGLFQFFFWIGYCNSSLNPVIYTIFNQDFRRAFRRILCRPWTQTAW
5-hydroxytryptamine receptor 7 (Homo sapiens), sequence (P34969 whole entry): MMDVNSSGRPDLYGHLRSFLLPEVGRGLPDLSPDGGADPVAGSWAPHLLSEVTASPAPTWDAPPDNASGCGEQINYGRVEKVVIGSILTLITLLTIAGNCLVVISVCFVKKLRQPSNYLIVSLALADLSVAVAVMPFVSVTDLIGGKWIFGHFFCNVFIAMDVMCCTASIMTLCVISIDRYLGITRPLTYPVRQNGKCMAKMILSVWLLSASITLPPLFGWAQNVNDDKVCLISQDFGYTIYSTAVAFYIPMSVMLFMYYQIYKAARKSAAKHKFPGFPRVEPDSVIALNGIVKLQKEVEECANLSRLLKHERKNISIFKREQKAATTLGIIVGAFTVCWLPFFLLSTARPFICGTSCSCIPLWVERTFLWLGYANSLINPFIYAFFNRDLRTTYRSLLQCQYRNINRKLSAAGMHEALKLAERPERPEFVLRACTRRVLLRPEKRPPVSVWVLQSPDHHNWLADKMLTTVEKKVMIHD
5-hydroxytryptamine receptor 5A (Homo sapiens), sequence (P47898 whole entry): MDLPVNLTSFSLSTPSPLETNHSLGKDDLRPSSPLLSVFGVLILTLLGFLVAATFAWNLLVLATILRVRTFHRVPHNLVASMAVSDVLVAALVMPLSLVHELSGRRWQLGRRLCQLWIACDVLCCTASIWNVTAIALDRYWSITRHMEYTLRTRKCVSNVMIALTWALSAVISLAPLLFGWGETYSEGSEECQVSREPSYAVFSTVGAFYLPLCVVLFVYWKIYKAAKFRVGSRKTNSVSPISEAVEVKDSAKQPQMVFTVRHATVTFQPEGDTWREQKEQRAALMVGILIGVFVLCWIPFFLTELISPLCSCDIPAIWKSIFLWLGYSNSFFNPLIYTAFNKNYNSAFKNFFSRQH
5-hydroxytryptamine receptor 6 (Homo sapiens), sequence (P50406 whole entry): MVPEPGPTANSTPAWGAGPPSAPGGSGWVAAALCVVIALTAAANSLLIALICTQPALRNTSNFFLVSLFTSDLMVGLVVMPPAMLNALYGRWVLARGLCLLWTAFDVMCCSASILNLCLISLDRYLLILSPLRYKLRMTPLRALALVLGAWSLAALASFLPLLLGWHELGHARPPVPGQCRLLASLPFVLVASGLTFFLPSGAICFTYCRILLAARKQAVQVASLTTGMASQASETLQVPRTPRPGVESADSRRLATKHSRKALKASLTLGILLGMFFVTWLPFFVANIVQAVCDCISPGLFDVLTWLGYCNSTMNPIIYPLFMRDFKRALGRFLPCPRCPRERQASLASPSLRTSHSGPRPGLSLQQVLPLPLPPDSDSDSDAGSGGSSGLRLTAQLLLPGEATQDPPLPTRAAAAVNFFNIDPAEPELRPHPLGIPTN
Alpha-2A adrenergic receptor (Homo sapiens), sequence (P08913 whole entry): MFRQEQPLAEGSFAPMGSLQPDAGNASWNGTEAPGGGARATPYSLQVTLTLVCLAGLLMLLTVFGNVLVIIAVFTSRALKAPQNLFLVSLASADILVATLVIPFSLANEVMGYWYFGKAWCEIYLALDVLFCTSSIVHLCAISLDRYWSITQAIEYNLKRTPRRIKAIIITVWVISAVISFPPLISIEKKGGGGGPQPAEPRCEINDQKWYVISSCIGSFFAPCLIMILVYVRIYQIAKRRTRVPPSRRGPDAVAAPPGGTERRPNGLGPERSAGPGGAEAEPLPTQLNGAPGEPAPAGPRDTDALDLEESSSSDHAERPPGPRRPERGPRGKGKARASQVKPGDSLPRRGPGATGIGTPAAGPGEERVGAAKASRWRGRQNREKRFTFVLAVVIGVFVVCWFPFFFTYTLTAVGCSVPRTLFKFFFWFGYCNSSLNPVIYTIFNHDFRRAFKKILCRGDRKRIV
Sodium-dependent dopamine transporter (Homo sapiens), sequence (Q01959 whole entry): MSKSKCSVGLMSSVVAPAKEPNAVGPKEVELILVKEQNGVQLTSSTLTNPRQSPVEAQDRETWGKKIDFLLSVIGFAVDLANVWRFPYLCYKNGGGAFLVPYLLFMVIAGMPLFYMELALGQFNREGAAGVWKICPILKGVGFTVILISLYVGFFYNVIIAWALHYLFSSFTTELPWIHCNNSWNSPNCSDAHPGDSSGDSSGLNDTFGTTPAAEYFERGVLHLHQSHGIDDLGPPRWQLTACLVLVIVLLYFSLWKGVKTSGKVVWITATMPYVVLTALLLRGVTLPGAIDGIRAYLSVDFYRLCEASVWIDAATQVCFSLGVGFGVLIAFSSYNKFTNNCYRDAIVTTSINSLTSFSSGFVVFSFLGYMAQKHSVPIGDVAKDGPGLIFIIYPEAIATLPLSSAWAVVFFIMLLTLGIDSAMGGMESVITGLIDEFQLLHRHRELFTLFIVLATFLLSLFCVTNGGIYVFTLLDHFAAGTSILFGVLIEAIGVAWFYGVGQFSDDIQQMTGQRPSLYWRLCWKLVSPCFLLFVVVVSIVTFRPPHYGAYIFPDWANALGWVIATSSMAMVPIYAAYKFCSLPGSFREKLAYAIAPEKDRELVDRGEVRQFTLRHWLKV
D(3) dopamine receptor (Homo sapiens), sequence (P35462 whole entry): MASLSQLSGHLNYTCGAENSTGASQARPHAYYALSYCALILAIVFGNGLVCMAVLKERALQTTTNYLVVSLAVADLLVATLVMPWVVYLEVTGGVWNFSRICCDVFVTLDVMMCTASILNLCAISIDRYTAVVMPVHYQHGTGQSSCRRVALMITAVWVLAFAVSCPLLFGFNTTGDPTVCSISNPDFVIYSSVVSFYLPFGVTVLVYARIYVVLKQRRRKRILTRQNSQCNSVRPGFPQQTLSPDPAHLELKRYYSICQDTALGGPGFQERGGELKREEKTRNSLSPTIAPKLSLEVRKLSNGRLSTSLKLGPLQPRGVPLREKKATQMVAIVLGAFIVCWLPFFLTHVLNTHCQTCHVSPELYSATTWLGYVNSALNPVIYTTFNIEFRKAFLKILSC
5-HT2A receptor, sequence (P28223 whole entry): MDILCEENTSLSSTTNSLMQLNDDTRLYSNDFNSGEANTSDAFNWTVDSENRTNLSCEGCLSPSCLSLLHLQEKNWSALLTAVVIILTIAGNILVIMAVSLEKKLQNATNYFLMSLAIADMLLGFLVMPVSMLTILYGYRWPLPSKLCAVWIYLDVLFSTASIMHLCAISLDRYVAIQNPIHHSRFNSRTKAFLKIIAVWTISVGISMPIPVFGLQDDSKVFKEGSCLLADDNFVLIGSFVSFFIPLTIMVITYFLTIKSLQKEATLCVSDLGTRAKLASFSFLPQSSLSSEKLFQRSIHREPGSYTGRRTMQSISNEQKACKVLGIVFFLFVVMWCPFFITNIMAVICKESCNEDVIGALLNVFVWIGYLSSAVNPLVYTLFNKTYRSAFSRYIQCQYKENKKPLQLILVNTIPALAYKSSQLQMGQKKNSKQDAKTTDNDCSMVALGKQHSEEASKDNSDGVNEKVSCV
5-HT2B receptor, sequence (P41595 whole entry): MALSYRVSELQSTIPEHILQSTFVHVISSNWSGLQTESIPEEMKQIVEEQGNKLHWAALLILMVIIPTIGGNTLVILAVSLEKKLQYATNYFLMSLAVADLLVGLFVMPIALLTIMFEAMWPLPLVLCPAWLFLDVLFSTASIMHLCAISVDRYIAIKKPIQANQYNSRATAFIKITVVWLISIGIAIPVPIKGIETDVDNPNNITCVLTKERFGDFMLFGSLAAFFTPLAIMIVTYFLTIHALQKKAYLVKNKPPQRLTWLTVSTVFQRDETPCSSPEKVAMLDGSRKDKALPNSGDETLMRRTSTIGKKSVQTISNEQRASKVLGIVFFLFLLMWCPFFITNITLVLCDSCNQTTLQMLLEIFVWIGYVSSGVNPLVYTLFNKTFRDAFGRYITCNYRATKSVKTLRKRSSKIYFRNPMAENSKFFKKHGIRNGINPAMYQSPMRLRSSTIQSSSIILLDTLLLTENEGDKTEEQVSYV

CCCCCCCCCCC[C@@H]1CCN[C@H](C(=O)NCC(O)CO)C1 (relative stereo)
Emax [1]: 123%
Activity [2]: inactive
Activity [3]: Non-Toxic
inhibition at 1.5 h, 10 µM [4]: 37.1%
inhibition at 1.5 h, 10 µM [5]: 15.1%
inhibition [6]: 9.8%
inhibition [7]: 17.2%
inhibition [8]: 18.1%
inhibition [9]: 26.8%
inhibition [10]: 71.4%
inhibition [11]: 66.3%
inhibition [12]: 85.1%
inhibition [13]: 80.7%
beta t1/2 [14]: 6.59 h
CL [15]: 89.5 mL/min/kg
Vdss [16]: 35.07 L/kg
Activity [17]: Active
Activity [18]: 30%
Activity [19]: 95%
